OX1R antag-1 = blocks the human orexin 1 receptor. O43613. CHO/OX1R cells, Fluo-8 calcium fluorescence, orexin A. inhibition, % at 5 µM. hit rate 0.43% among 330,000. AID 434989;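 active = inhibition above its plate's threshold, mean inhibition of all tested compounds on the plate plus 3 SD, cut at about 37% in these data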;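 also: 0% = orexin A challenge wells and 100% = SB-334867-A antagonist wells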
Target sequence (O43613 whole entry, looked up): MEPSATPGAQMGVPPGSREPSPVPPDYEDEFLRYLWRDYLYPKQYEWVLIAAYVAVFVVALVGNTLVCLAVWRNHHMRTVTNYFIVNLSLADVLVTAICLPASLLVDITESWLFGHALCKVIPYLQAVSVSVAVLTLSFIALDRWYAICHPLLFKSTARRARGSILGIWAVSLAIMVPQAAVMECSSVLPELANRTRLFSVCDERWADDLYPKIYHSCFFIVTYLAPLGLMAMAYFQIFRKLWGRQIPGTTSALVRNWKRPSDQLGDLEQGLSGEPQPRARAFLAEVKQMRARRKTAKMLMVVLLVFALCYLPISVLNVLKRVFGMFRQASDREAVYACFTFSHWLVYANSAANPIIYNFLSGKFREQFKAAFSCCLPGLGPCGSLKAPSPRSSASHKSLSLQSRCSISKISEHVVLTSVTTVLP
TAAR1 antagonist = human TAAR1 antagonism; Q96RJ0; CHO RD-HGA16 TAAR1, Fluo-8 calcium fluorescence, antagonist; inhibition, % at 3 µM; hit rate 1.5% among 360,000; AID 624466;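 active = inhibition above a per-plate cutoff, the mean inhibition of test compounds on that plate plus 3 SD, cut at about 49% in these data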;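 also: 0% = DMSO plus EC80 beta-PEA response and 100% = DMSO alone without agonist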
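Test system – hTAAR1-expressing CHO RD-HGA16 cells, Gα16-coupled · Reagent – β-PEA at EC80 concentration, post-compound challenge · Compound dosing – 3 µM, single point · Timing – 140 s kinetic read after compound, 140 s after agonist · Detection – Fluo-8 intracellular calcium dye fluorescence, real-time kinetic reads · Control set – DMSO and EC80 PEA controls · Repeats – n of 1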
TAAR1 agonist = agonists of human TAAR1 | CHO RD-HGA16 TAAR1, Fluo-8 calcium fluorescence; vehicle wells 0%, saturating PEA agonist 100% | Q96RJ0 | hit rate 0.99% among 360,000 | activation, % at 3 µM;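 active = activation above the mean activation of all test compounds in the run plus 3 SD, cut at about 38% in these data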
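System: CHO-derived RD-HGA16 cells with stable Gα16 and human TAAR1 / Times: 17-24 h plating, Fluo-8 75 min 37 °C, 30 min RT / Technique: calcium-sensitive Fluo-8 signal, excitation 470-495, emission 515-575 nm / Measure: % activation relative to PEA EC100 response / Benchmarks: DMSO and PEA EC100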
GPR7 antagonist = blocks human GPR7 receptor signaling; GPR7-expressing cells, fluorescence antagonist assay; inhibition, % at 4.4 µM; hit rate 1.1% among 290,000; in the data active = inhibition above about 16%, passing the limit was not always enough;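 also: cells stimulated with the agonist NPW; 0% = agonist with vehicle and 100% = vehicle without agonist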
OX1R antag-2 = antagonists of human orexin 1 receptor (OX1R); inhibition, % at 6.6 µM; O43613; OX1R-expressing cells, FRET antagonist read-out; hit rate 1.8% among 330,000; in the data active = inhibition mostly above about 38%, no sharp cut-off; inactive = mostly below about 40%;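 also: 0% = agonist challenge alone and 100% = reference antagonist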
CHO parental Ca = counter-screen: ATP calcium response change in parental CHO cells. hit rate 0.63% among 330,000. parental CHO-K1, ATP-induced calcium, Fluo-8 fluorescence. inhibition, % at 5.6 µM. AID 463079;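 active = inhibition above that plate's mean sample inhibition plus 3 SD, cut at about 26% in these data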;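 also: 0% = ATP-challenged DMSO wells and 100% = DMSO wells without ATP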
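Material: parental CHO cells / Compound: single nominal dose of 5.6 µM per compound / Signal: Fluo-8 fluorescence / Replicates: singlicate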
OX1R HTRF conf = confirmation of human orexin 1 receptor antagonists, HTRF format. shares compounds with OX1R antag-2. OX1R-expressing cells, HTRF antagonist assay. inhibition, % at 6.6 µM. hit rate 49% among 1,800; in the data active = inhibition above about 55%;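 also: CHO cells expressing OX1R stimulated with orexin A at about EC80; 0% = agonist challenge alone and 100% = reference antagonist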
CHO-K1 HTRF = counter-screen for OX1R antagonists: effect in parental CHO-K1 cells; shares compounds with OX1R antag-2; HTRF counterscreen; inhibition, % at 6.6 µM; hit rate 48% among 1,800; in the data active = inhibition above about 17%;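 also: 0% = agonist challenge with vehicle and 100% = vehicle alone without agonist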
An asterisk follows results filed as active. Shown are actives, neighbours in structure and some others; about 4.6% of the full set was active somewhere.

How did CSc1nsc(SCc2ccc(Cl)cc2)n1 do in these assays?
OX1R antag-1: -2; TAAR1 antagonist: -9; TAAR1 agonist: 4; GPR7 antagonist: -3; OX1R antag-2: 5; CHO parental Ca: -13

Results for COc1ccc(-c2n[nH]c3c2CN(C(=O)c2ccc(OC)c(OC)c2)CC3)cc1 ?
OX1R antag-1: -28; TAAR1 antagonist: 10; TAAR1 agonist: 7; GPR7 antagonist: -7; OX1R antag-2: 28; CHO parental Ca: -11

How did COc1cccc(/C=C2\Oc3ccc(O)cc3C2=O)c1O do in these assays?
OX1R antag-1: 25; TAAR1 antagonist: -27; TAAR1 agonist: 3; GPR7 antagonist: 8; OX1R antag-2: 95*; CHO parental Ca: -7; OX1R HTRF conf: 93*; CHO-K1 HTRF: 16

What do the screens show for `CCOC(=O)N1CCC(NC(=O)C(NS(=O)(=O)c2cccc3nsnc23)c2ccccc2)CC1` (centres undefined)?
OX1R antag-1: -27; TAAR1 antagonist: -13; TAAR1 agonist: 9; GPR7 antagonist: -17; OX1R antag-2: 91*; CHO parental Ca: -15; OX1R HTRF conf: 34; CHO-K1 HTRF: 13

How did Cn1cc(C(=O)Nc2ccc(F)c(Cl)c2)cn1 do in these assays?
OX1R antag-1: 7; TAAR1 antagonist: -8; TAAR1 agonist: 1; GPR7 antagonist: 11; OX1R antag-2: -7; CHO parental Ca: 11

What do the screens show for `Cc1ccc(-c2noc(CN(C(=O)c3ccc4c(c3)OCO4)C(C)C)n2)cc1`?
OX1R antag-1: -20; TAAR1 antagonist: -5; TAAR1 agonist: -1; GPR7 antagonist: 15; OX1R antag-2: 16; CHO parental Ca: -17

Results for CN(CCOC(=O)/C=C/c1ccccc1)C(C)(C)C ?
OX1R antag-1: -1; TAAR1 antagonist: 0; TAAR1 agonist: 2; GPR7 antagonist: -4; OX1R antag-2: 6; CHO parental Ca: -8

What do the screens show for `COc1ccc(-c2nc3cc(C)ccn3c2NC(=O)c2ccccc2OC)cc1`?
OX1R antag-1: -25; TAAR1 antagonist: 37; TAAR1 agonist: 10; GPR7 antagonist: -14; OX1R antag-2: 2; CHO parental Ca: -31

What do the screens show for `O=C(CSc1nc2ccccc2c2nc3ccccc3n12)NCc1ccco1`?
OX1R antag-1: -4; TAAR1 antagonist: -3; TAAR1 agonist: 10; GPR7 antagonist: -9; OX1R antag-2: 81*; CHO parental Ca: -17; OX1R HTRF conf: 62*; CHO-K1 HTRF: 5

How did CN(C)S(=O)(=O)N1CCN(Cc2ccccc2)CC1 do in these assays?
OX1R antag-1: -11; TAAR1 antagonist: 4; TAAR1 agonist: 6; GPR7 antagonist: -2; OX1R antag-2: 8; CHO parental Ca: 4

How did O=C(Nc1ccc2nc(-c3cccs3)[nH]c2c1)c1cccs1 do in these assays?
OX1R antag-1: 10; TAAR1 antagonist: 25; TAAR1 agonist: 17; GPR7 antagonist: -8; OX1R antag-2: 93*; CHO parental Ca: -4; OX1R HTRF conf: 25; CHO-K1 HTRF: 0

How did O=C(O)c1ccc(Nc2ccc([N+](=O)[O-])c3nonc23)cc1 do in these assays?
TAAR1 antagonist: -3; TAAR1 agonist: 0; GPR7 antagonist: 1

How did COc1ccc(-c2csc(NC(=S)NC(=O)/C=C/c3ccccc3)n2)cc1Br do in these assays?
OX1R antag-1: -2; TAAR1 antagonist: -6; TAAR1 agonist: 5; GPR7 antagonist: -17; OX1R antag-2: 0; CHO parental Ca: -11

What do the screens show for `c1ccc(Oc2ccc(-c3ccnc4nc(N5CCN(c6ccccc6)CC5)nn34)cc2)cc1`?
OX1R antag-1: -21; TAAR1 antagonist: 2; TAAR1 agonist: 5; GPR7 antagonist: -4; OX1R antag-2: 7; CHO parental Ca: -14

Results for O=S(=O)(c1cccc2nsnc12)N1CCOCC1 ?
OX1R antag-1: -9; TAAR1 antagonist: -5; TAAR1 agonist: 1; GPR7 antagonist: -5; OX1R antag-2: 92*; CHO parental Ca: -15; OX1R HTRF conf: 50; CHO-K1 HTRF: 38*
